Common to all, as to type: functional, cell-based
For assay [1], the system named is SW480. As to the kind of experiment: Cytotoxicity against human SW480 cells after 48 hrs by MTS assay. To be noted: SW480, 48 h. A digest of the protocol: (§1)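 Cells kept in RPMI 1640 with 10% FBS and 100 U/mL penicillin/streptomycin, 37 °C, 5% CO2. Seeded at 5 × 10^3/well with test samples at various concentrations for 48 h. MTS (5 mg/mL in PBS) added, 4 h more. Medium partly replaced by 20% SDS overnight to dissolve formazan. Absorbance read at 570 nm. IC50 calculated by Reed and Muench method. Cisplatin served as positive control.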

The subject of assay [2] is SMMC-7721. Kind of assay: Cytotoxicity against human SMMC7721 cells after 48 hrs by MTS assay. As to conditions: SMMC-7721, 48 h. An outline of the steps: as §1
On the technique in general: Tetrazolium dyes change colour on reduction, which living cells bring about.

The test system of assay [3] is MCF7. Kind of assay: Cytotoxicity against human MCF7 cells after 48 hrs by MTS assay. As to conditions: MCF7, 48 h. An outline of the steps:
as §1

The subject of assay [4] is HL-60. Kind of assay: Cytotoxicity against human HL60 cells after 48 hrs by MTS assay. To be noted: HL-60, 48 h. A digest of the protocol:
as §1

Assay [5] can be described thus: Cytotoxicity against human ECA109 cells after 48 hrs by MTT assay. To be noted: ECa-109, 48 h. An outline of the steps:
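Cells grown in RPMI 1640 with 10% FBS and 100 U/mL penicillin/streptomycin, humidified 5% CO2, 37 °C. Plated 5 × 10^3/well, exposed to test samples at various concentrations for 48 h. MTT then added in place of MTS, 4 h further. Formazan dissolved overnight in 20% SDS, A570 measured. IC50 by Reed and Muench method. Tanespimycin (17AAG) was the positive control.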

In assay [6] the test system is A549. As to the kind of experiment: Cytotoxicity against human A549 cells after 48 hrs by MTS assay. To be noted: A549, 48 h. A digest of the protocol: as §1

Each structure is given as a SMILES string.

With `COc1ccc2cc1Oc1ccc(cc1)C[C@H]1c3c(cc4c(c3Oc3cc5c(cc3OC)CCN=C5C2)OCO4)CC[N@@+]1(C)[O-]`, the half-inhibitory concentration (IC50) in assay [1] was > 10 µM; in assay [2], > 10 µM; in assay [3] it was > 10 µM; in assay [4], > 10 µM; in assay [5], 10 µM; in assay [6], > 10 µM.

On to `COc1ccc2cc1Oc1ccc(cc1)C[C@H]1c3cc(c(OC)cc3CCN1C)Oc1c(O)c(OC)cc3c1[C@H](C2)N(C)CC3` [FANGCHINOLINE], for which the IC50 is > 10 µM in assay [1]; > 10 µM in assay [2]; 5 µM in assay [3]; > 10 µM in assay [4]; > 10 µM in assay [5]; > 10 µM in assay [6].

Turning to `COc1ccc2cc1Oc1ccc(cc1)C[C@H]1c3c(cc4c(c3Oc3cc5c(cc3OC)CCN[C@@H]5C2)OCO4)CCN1C`, the IC50 in assay [1] came to 3.7 µM; in assay [2], 4.8 µM; in assay [3], 2.3 µM; in assay [4] it was 2.8 µM; in assay [5] it was 3.2 µM; in assay [6] it was 3.7 µM.

In the case of `COc1ccc2cc1Oc1ccc(cc1)C[C@H]1c3c(cc4c(c3Oc3cc5c(cc3OC)CCN(C)[C@@H]5C2)OCO4)CCN1C` [CEPHARANTHINE], the IC50 was 4.7 µM in assay [1]; 9.9 µM in assay [2]; 2.9 µM in assay [3]; 9.2 µM in assay [4]; > 10 µM in assay [5]; 5 µM in assay [6].

For `C=CCNC1=C2C[C@@H](C)C[C@H](OC)[C@H](O)[C@@H](C)/C=C(\C)[C@H](OC(N)=O)[C@@H](OC)/C=C\C=C(/C)C(=O)NC(=CC1=O)C2=O` [TANESPIMYCIN], the midpoint of inhibition in assay [5], the IC50, lay at 1.1 µM.

As for `COc1ccc2cc1Oc1ccc(cc1)C[C@H]1c3c(cc(OC)c(O)c3Oc3cc4c(cc3OC)CCN(C)[C@@H]4C2)CCN1C` [HOMOAROMOLINE], the half-maximal inhibitory concentration (IC50) in assay [1] was > 10 µM; in assay [2], > 10 µM; in assay [3], 9.5 µM; in assay [4], > 10 µM; in assay [5] it was > 10 µM; in assay [6], > 10 µM.

What is called IC50 is the point on the concentration scale where inhibition reaches its midpoint.

Values taken from ChEMBL document CHEMBL2375340, “Cytotoxic bisbenzylisoquinoline alkaloids from Stephania epigaea” (J Nat Prod, 2013).
